Assay results gathered from unrelated publications.
Compare with care: the assays were run in different laboratories.
Organism: Pichia kudriavzevii
Read-out: microbial growth

The MIC of CCCCCN1CCN(CC(O)(Cn2cncn2)c2ccc(F)cc2F)CC1 (stereo not drawn) is reported as greater than 31.3 µg/mL (broth dilution; ATCC6258; 48 h).
CCCCCOc1c(OC)cc(NC(C)CCCNC(=O)C(N)Cc2cc3ccccc3[nH]2)c2nc(C(C)(C)C)ccc12 (stereo not drawn) has an MIC of 10 µg/mL (ATCC6258).
C=C(C)[C@@H]1CC[C@]2(C)CC[C@]3(C)[C@H](CC[C@@H]4[C@@]5(C)CCC(=O)C(C)(C)[C@@H]5CC[C@]43C)[C@@H]12 has an MIC of 500 µg/mL (broth dilution; ATCC6258; 48 h).
The MIC of CCCCCCCOc1c(OC)cc(NC(C)CCCN)c2nc(C(C)(C)C)cc(C)c12 (stereo not drawn) is reported as 5 µg/mL (ATCC6258).
C[C@@H]1[C@H](O)[C@@H](C)/C=C/C=C/C=C/C=C/C=C/C=C/C=C/[C@H](O[C@@H]2O[C@H](C)[C@@H](O)[C@H](N)[C@@H]2O)C[C@@H]2O[C@](O)(C[C@@H](O)C[C@@H](O)[C@H](O)CC[C@@H](O)C[C@@H](O)CC(=O)O[C@H]1C)C[C@H](O)[C@H]2C(=O)O gave an MIC of 0.5 µM.
The MIC of CCCCCOc1c(OC)cc(NC(C)CCCNC(=O)C(N)Cc2ccccc2)c2nc(C(C)(C)C)ccc12 (stereo not drawn) is reported as 10 µg/mL (ATCC6258).
For CCCCCCCCCCN1CCNCC1, the MIC was 7.8 µg/mL (broth dilution; ATCC6258; 48 h).
For C=C(C)[C@@H]1CC[C@]2(C(=O)O)CC[C@]3(C)[C@H](CC[C@@H]4[C@@]5(C)CC[C@H](O)C(C)(C)[C@@H]5CC[C@]43C)[C@@H]12, the MIC was 250 µg/mL (broth dilution; ATCC6258; 48 h).
CCCCCCCCN1CCNCC1 gave an MIC of greater than 31.3 µg/mL (broth dilution; ATCC6258; 48 h).
CCCCCCOc1c(OC)cc(NC(C)CCCN)c2nc(C(C)(C)C)cc(C)c12 (stereo not drawn) gave an MIC of 5 µg/mL (ATCC6258).
For C[C@@H]1[C@H](O)[C@@H](C)/C=C/C=C/C=C/C=C/C=C/C=C/C=C/[C@H](O[C@@H]2O[C@H](C)[C@@H](O)[C@H](N)[C@@H]2O)C[C@@H]2O[C@](O)(C[C@@H](O)C[C@@H](O)[C@H](O)CC[C@@H](O)C[C@@H](O)CC(=O)O[C@H]1C)C[C@H](O)[C@H]2C(=O)O, the MIC was 0.5 µg/mL (broth dilution; ATCC6258).
For CCCCCCCCCCCN1CCNCC1, the MIC was 7.8 µg/mL (broth dilution; ATCC6258; 48 h).
